Measurements published in ChEMBL document CHEMBL4715714, “Design, synthesis and biological evaluation of thiosemicarbazones, hydrazinobenzothiazoles and arylhydrazones as anticancer agents with a potential to overcome multidrug resistance” (Eur J Med Chem, 2016).
Activity calls are given as the source filed them. The rule behind the calls is not given here.

Experiments:
[1] = tested on: MES-SA; test: Cytotoxicity against human MES-SA cells assessed as inhibition of cell proliferation incubated for 72 hrs by MTT assay; assay type: functional, cell-based
In short: (§1)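 Cells were seeded (10000/well for A2780, 5000/well for MES-SA/Dx5 and KB-3-1/V1) and left to attach 12 h, then exposed to compound for 72 h. Medium was removed, and MTT (0.83 mg/mL) was added for 1 h at 37 °C. Cells were lysed in DMSO and absorbance read at 540 nm. Signal was corrected for unstained lysate background, normalized to untreated cells, and IC50 taken from a sigmoidal dose-response fit.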

[2] = tested on: MES-SA/Dx5; test: Cytotoxicity against human MES-SA/DX5 cells assessed as inhibition of cell proliferation incubated for 72 hrs by MTT assay; assay type: functional, cell-based; settings: MES-SA/Dx5, 72 h; in short: as §1
[3] = tested on: MES-SA; test: Cytotoxicity against human MES-SA cells transfected with mCherry fluorescent protein assessed as inhibition of cell proliferation incubated for 72 hrs by fluorescent assay; assay type: functional, cell-based
In short: (§2)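 MES-SA and MES-SA/Dx5 cells were made to stably express mCherry by lentiviral transduction. Cells were seeded at 5000 (96-well) or 2500 (384-well) per well, allowed to attach 24 h, then treated with compound dilutions for 72 h. Viability was read as fluorescence, excitation 585 nm, emission 610 nm.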

[4] = tested on: MES-SA/Dx5; test: Cytotoxicity against human MES-SA/DX5 cells transfected with mCherry fluorescent protein assessed as inhibition of cell proliferation incubated for 72 hrs by fluorescent assay; assay type: functional, cell-based; settings: Homo sapiens, MES-SA/Dx5, 72 h; in short: as §2
[5] = tested on: KB 3-1; test: Cytotoxicity against human KB-3-1 cells assessed as inhibition of cell proliferation incubated for 72 hrs by MTT assay; assay type: functional, cell-based; settings: KB 3-1, 72 h; in short: as §1
[6] = tested on: KB-V1; test: Cytotoxicity against human KB-V1 cells assessed as inhibition of cell proliferation incubated for 72 hrs by MTT assay; assay type: functional, cell-based; settings: KB-V1, 72 h; in short: as §1
[7] = tested on: A2780; test: Cytotoxicity against human A2780 cells assessed as inhibition of cell proliferation incubated for 72 hrs by MTT assay; assay type: functional, cell-based; settings: for IC50: A2780, 72 h; in short: as §1
[8] = (§3) Cytotoxicity against human A2780adr cells assessed as inhibition of cell proliferation incubated for 72 hrs by MTT assay; assay type: functional, cell-based; settings: A2780 ADR; in short: as §1
[9] = tested on: HFF; test: Cytotoxicity against human HFF cells by MTT assay
[10] = tested on: MES-SA/Dx5; test: Cytotoxicity against human MES-SA/DX5 cells incubated for 72 hrs in presence of efflux pump inhibitor, Tariquidar by MTT assay; assay type: functional, cell-based
In short: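 Run as the 72 h MTT viability readout (12 h attachment, MTT 0.83 mg/mL for 1 h, DMSO lysis, A540), with the P-gp inhibitor Tariquidar at 1 µM co-present. IC50 came from sigmoidal fits of 2 to 4 independent experiments.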

[11] = Selectivity ratio of IC50 for human MES-SA cells to IC50 for human MES-SA/DX5 cells incubated for 72 hrs by MTT assay; assay type: functional
In short: (§4)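 The selectivity ratio is the IC50 in P-gp-negative parental cells divided by the IC50 in the P-gp-positive resistant partner.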

[12] = Selectivity ratio of IC50 for human A2780 cells to IC50 for human A2780adr cells incubated for 72 hrs by MTT assay; assay type: functional; in short: as §4
[13] = tested on: A2780 ADR; test: Cytotoxicity against human A2780adr cells assessed as inhibition of cell proliferation incubated for 72 hrs in presence of efflux pump inhibitor, Tariquidar by MTT assay; assay type: functional, cell-based
[14] = Selectivity ratio of IC50 for human MES-SA cells transfected with mCherry to IC50 for human MES-SA/DX5 cells transfected with mCherry incubated for 72 hrs by fluorescent assay; assay type: functional
[15] = tested on: MES-SA/Dx5; test: Cytotoxicity against human MES-SA/DX5 cells transfected with mCherry fluorescent protein incubated for 72 hrs in presence of efflux pump inhibitor, Tariquidar by fluorescence assay; assay type: functional, cell-based
In short: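 The mCherry-expressing cells (lentiviral) were seeded at 5000 or 2500 per well, attached for 24 h, and exposed 72 h to compounds with Tariquidar coadministered. Live-cell signal was fluorescence at 585 nm excitation and 610 nm emission.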

[16] = tested on: A2780 ADR; test: as §3; assay type: functional, cell-based; in short: as §1
[17] = tested on: MES-SA/Dx5; test: Reduction in P-gp expression in human MES-SA/DX5 cells at IC20 concentration incubated for 5 days by calcein-AM staining based flow cytometric analysis; assay type: functional, cell-based; settings: time 5.0 day
In short: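 MES-SA/Dx5 cells were grown 5 days with compound at IC20 values calculated from viability assays, then recovered in drug-free medium refreshed every fifth day. At 80% confluency, cells were stained with Calcein AM with or without verapamil, with TO-PRO-3 excluding dead cells, and analysed by flow cytometry for the P-gp-negative fraction.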

[18] = Selectivity ratio of IC50 for human KB-3-1 cells to IC50 for human KB-V1 cells incubated for 72 hrs by MTT assay; assay type: functional; in short: as §4
[19] = tested on: KB-V1; test: Cytotoxicity against human KB-V1 cells assessed as inhibition of cell proliferation incubated for 72 hrs in presence of efflux pump inhibitor, Tariquidar by MTT assay; assay type: functional, cell-based
[20] = Homo sapiens, MES-SA, 72 h, read-out: IC50
[21] = Homo sapiens, MES-SA, 72 h, read-out: pIC50 (converted)

| SMILES | IC50 ([1]; read-out: IC50) [µM] | IC50 ([2]; read-out: IC50) [µM] | IC50 [3, 20] [µM] | IC50 ([4]; read-out: IC50) [µM] | IC50 ([5]; read-out: IC50) [µM] | IC50 ([5]; read-out: pIC50 (converted)) [µM] | IC50 ([6]; read-out: IC50) [µM] | IC50 ([6]; read-out: pIC50 (converted)) [µM] | IC50 ([7]; read-out: IC50) [µM] | IC50 ([7]; read-out: pIC50 (converted)) [µM] | IC50 ([8]; read-out: IC50) [µM] | IC50 ([8]; read-out: pIC50 (converted)) [µM] | Activity [9] | Activity [10] | Ratio IC50 [11] | IC50 ([1]; read-out: pIC50 (converted)) [µM] | IC50 ([2]; read-out: pIC50 (converted)) [µM] | IC50 [3, 21] [µM] | IC50 ([4]; read-out: pIC50 (converted)) [µM] | Ratio IC50 [14] | further results |
| --- | --- | --- | --- | --- | --- | --- | --- | --- | --- | --- | --- | --- | --- | --- | --- | --- | --- | --- | --- | --- | --- |
| Cc1ccc(NC(=S)N/N=C/c2ccccc2O)cc1 | 3.97 | 5.36 | 1.44 | 1.87 | 3.36 | 3.31 | 3.69 | 3.47 | 5.15 | 5.01 | 6.01 | 6.03 | Toxic | – | – | – | – | – | – | – | – |
| CCc1ccc(/C=N/Nc2cc(OC)ncn2)nc1 | 1.55 | 1.11 | 2.33 | 2.11 | 1.23 | 1.23 | 1.57 | 1.55 | 1.3 | 1.29 | 0.63 | 0.617 | – | Active | 1.41 | – | – | – | – | – | Ratio IC50 [12]: 2.03; Activity [13]: Active |
| C/C(=N\Nc1nc2ccccc2s1)c1ccccn1 | 0.2 | 0.014 | 0.25 | 0.1 | 0.34 | 0.372 | 0.28 | 0.295 | 0.094 | 0.0891 | 0.031 | 0.0302 | Non-Toxic | Active | 17.58 | 0.219 | 0.0123 | 0.24 | 0.0832 | – | – |
| COc1ccc(NC(=S)N/N=C2\C(=O)Nc3ccc(OC(F)(F)F)cc32)cc1 | 6.14 | 2.78 | 8.14 | 2.52 | 6.56 | 6.17 | 3.92 | 3.89 | 3.39 | 3.24 | 3.77 | 3.55 | – | inactive | 2.31 | 5.75 | 2.57 | – | – | 3.29 | Activity [15]: inactive |
| Oc1ccccc1/C=N/Nc1nc2ccccc2s1 | 24.7 | 10.5 | 23.2 | 4.55 | 18.1 | 15.8 | 11.7 | 11.7 | 3.16 | 3.09 | 6.01 | 5.89 | – | Active | 2.04 | 23.4 | 9.55 | 26.9 | 4.27 | 7.18 | Activity [15]: inactive |
| COc1ccc(NC(=S)NNC2=c3ccccc3=NC2=O)cc1 | – | – | – | – | – | – | – | – | – | – | – | – | Toxic | – | – | – | – | – | – | – | – |
| COc1cc(N/N=C(\C)c2ccccn2)ncn1 | 0.26 | 0.095 | 0.26 | 0.22 | 0.36 | 0.355 | 0.49 | 0.49 | 0.14 | 0.132 | 0.027 | 0.0257 | Non-Toxic | Active | 2.62 | – | – | 0.339 | 0.234 | – | Ratio IC50 [12]: 4.33; Activity [13]: Active |
| COc1cc(N/N=C2/C(=O)Nc3ccccc32)ncn1 | – | – | – | – | – | 55 | – | – | – | – | – | – | – | – | – | 91.2 | 129 | – | – | – | IC50 ([3]; mes-sa): Not Active; pIC50 [7]: inactive; pIC50 [16]: inactive |
| COc1ccc(NC(=S)N/N=C(\C)c2ccccn2)cc1 | 0.34 | 0.0142 | 0.25 | 0.064 | 0.95 | 0.692 | 1.75 | 1.05 | 0.046 | 0.0457 | 0.031 | 0.0282 | – | Active | 22.59 | 0.339 | 0.0141 | 0.229 | 0.0575 | 4.54 | Activity [15]: Active |
| Cc1ccc(NC(=S)N/N=C/c2ccccn2)cc1 | 0.396 | 0.076 | 0.79 | 0.77 | 0.74 | 0.724 | 0.92 | 0.891 | 0.048 | 0.0479 | 0.064 | 0.0631 | Non-Toxic | Active | 4.55 | 0.363 | 0.0724 | 0.759 | 0.562 | – | – |
| Cc1ccc(NC(=S)N/N=C2\C(=O)Nc3ccccc32)cc1 | 5.33 | 3.27 | 11.3 | 3.27 | 4.44 | 4.17 | 4 | 3.98 | 9.7 | 9.55 | 8.75 | 8.91 | Toxic | Active | 1.87 | 5.13 | 3.31 | – | – | 3.1 | inhibition [17]: Active; Activity [15]: inactive |
| COc1ccc(NC(=S)N/N=C2\C(=O)Nc3ccccc32)cc1 | 6.1 | 3.59 | 12.1 | 4.15 | 7.82 | 7.59 | 3.78 | 3.98 | 7.49 | 7.41 | 4.84 | 4.68 | – | inactive | 1.87 | 6.03 | 3.47 | – | – | 3.17 | inhibition [17]: Active; Ratio IC50 [18]: 2.04; Ratio IC50 [12]: 1.6; Activity [15]: inactive; Activity [19]: inactive; Activity [13]: inactive |
| C/C(=N\Nc1nc2ccccc2s1)c1ccccc1O | 12.5 | 5.52 | 21.6 | 11.6 | 14.3 | 13.8 | 12.1 | 11.5 | 8.74 | 8.32 | – | 9.77 | Toxic | Active | 1.91 | 12.3 | 5.25 | 21.4 | 8.91 | 1.9 | Activity [15]: Active |
| C/C(=N\NC(=S)Nc1ccc(C)cc1)c1ccccn1 | 0.016 | 0.0018 | 0.065 | 0.029 | 0.0404 | 0.0372 | 0.036 | 0.0331 | 0.017 | 0.0162 | 0.021 | 0.0204 | Non-Toxic | Active | 6.25 | 0.017 | 0.0017 | 0.0417 | 0.0257 | – | Ratio IC50 [18]: 1.15; Activity [19]: Active |
